Data on seven compounds can be found in ChEMBL document CHEMBL1781898, “Orally active achiral N-hydroxyformamide inhibitors of ADAM-TS4 (aggrecanase-1) and ADAM-TS5 (aggrecanase-2) for the treatment of osteoarthritis” (Bioorg Med Chem Lett, 2011).

Where only a bound is given, the exact number is not on record here.

Data set [1] concerns the target T1, A disintegrin and metalloproteinase with thrombospondin motifs 4 (Homo sapiens, UniProt O75173).
T1 sequence (O75173 whole entry): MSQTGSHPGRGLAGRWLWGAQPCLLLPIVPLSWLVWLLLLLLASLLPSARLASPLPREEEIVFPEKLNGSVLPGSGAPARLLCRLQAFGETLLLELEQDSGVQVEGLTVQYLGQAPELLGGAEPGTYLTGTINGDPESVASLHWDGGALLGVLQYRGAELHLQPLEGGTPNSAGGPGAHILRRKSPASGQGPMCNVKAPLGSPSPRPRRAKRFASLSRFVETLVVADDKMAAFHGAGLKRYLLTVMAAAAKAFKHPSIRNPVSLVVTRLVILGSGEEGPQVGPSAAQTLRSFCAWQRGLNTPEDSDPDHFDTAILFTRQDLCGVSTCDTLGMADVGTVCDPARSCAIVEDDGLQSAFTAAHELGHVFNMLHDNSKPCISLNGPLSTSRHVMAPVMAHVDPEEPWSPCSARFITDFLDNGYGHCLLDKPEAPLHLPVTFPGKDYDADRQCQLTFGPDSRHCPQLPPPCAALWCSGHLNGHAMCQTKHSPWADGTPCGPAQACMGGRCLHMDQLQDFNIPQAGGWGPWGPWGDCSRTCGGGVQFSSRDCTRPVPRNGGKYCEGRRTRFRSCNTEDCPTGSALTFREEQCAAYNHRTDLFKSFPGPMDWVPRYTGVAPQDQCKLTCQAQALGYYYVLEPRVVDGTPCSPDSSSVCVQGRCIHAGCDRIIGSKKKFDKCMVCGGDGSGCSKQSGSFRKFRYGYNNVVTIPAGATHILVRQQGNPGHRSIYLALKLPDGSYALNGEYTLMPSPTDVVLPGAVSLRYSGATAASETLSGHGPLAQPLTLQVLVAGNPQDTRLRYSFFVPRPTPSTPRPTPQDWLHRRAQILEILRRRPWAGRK
Kind of data set: Inhibition of ADAMTS-4 assessed as substrate cleavage after 16 hrs by fluorescence assay. In short, it runs like this: (§1)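 Enzyme inhibition IC50s derived from at least six measurements, standard errors normally <5% within an assay; a standard compound run to keep assay-to-assay variability within twofold.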

Data set [2] deals with Cytochrome P450 3A4 (Homo sapiens, UniProt P08684). The experiment in a line: Inhibition of CYP3A4. Format: ADME. An outline of the steps: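 Inhibition of cytochrome P450 isoforms 1A2, 2C9, 2C19, 2D6 and 3A4, reported as pIC50.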
Cytochrome P450 3A4, sequence (P08684 whole entry, canonical isoform): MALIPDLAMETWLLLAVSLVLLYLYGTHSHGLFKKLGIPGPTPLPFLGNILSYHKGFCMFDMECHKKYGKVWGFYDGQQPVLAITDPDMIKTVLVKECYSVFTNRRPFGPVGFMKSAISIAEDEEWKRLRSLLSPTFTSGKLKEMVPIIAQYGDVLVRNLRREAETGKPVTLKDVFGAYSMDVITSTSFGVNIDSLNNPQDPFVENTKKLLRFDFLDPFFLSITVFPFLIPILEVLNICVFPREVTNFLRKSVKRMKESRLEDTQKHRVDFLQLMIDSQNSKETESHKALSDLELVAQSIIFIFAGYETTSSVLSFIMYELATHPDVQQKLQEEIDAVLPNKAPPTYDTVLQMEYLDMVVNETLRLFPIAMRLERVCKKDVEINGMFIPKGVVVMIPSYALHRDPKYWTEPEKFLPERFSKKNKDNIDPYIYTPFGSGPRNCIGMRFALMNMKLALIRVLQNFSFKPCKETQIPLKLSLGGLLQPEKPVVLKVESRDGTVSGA
Data set [3] concerns the target T2, Collagenase 3 (Homo sapiens, UniProt P45452). The experiment in a line: Inhibition of recombinant human MMP-13 assessed as substrate cleavage at 15 uM after 20 hrs by fluorescence assay.
Data set [4] concerns the target T3, A disintegrin and metalloproteinase with thrombospondin motifs 5 (Homo sapiens, UniProt Q9UNA0).
T3 sequence (Q9UNA0 whole entry): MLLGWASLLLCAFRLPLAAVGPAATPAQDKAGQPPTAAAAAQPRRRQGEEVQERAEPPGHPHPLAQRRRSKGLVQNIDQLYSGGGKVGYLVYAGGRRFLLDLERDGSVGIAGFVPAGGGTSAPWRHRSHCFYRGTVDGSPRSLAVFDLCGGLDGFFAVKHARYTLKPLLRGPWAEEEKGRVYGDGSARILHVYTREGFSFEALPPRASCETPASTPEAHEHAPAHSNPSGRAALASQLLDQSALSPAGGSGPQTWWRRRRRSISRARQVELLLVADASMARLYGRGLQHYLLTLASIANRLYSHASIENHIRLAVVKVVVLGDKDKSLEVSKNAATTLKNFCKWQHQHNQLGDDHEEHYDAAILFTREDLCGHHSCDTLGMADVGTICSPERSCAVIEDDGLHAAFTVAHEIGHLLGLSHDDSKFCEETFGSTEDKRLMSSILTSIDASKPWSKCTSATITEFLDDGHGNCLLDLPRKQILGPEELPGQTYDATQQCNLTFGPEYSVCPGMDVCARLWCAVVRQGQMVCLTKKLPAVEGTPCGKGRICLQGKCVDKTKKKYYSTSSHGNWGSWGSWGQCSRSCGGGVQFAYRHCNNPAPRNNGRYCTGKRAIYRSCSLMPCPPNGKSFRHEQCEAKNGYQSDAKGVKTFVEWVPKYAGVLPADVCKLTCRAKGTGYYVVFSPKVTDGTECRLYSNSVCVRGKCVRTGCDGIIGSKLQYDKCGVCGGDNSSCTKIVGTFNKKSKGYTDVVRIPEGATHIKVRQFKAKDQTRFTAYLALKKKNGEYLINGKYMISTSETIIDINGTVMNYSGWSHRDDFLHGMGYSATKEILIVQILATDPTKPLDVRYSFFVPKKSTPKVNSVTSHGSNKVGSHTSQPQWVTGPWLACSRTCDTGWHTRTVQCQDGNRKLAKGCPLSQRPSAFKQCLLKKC
The experiment in a line: Inhibition of ADAMTS-5 assessed as substrate cleavage after 16 hrs by fluorescence assay. In short, it runs like this:
as §1

The target of data set [5] is T2, Collagenase 3. The experiment in a line: Inhibition of recombinant human MMP-13 assessed as substrate cleavage after 20 hrs by fluorescence assay. In short, it runs like this: as §1
Data set [6] has as its target Matrix metalloproteinase-14 (Homo sapiens, UniProt P50281). The experiment in a line: Inhibition of recombinant human MMP-14 assessed as substrate cleavage after 20 hrs by fluorescence assay. An outline of the steps: as §1
Data set [7] has as its target T4, Interstitial collagenase (Homo sapiens, UniProt P03956).
T4 sequence (P03956 whole entry): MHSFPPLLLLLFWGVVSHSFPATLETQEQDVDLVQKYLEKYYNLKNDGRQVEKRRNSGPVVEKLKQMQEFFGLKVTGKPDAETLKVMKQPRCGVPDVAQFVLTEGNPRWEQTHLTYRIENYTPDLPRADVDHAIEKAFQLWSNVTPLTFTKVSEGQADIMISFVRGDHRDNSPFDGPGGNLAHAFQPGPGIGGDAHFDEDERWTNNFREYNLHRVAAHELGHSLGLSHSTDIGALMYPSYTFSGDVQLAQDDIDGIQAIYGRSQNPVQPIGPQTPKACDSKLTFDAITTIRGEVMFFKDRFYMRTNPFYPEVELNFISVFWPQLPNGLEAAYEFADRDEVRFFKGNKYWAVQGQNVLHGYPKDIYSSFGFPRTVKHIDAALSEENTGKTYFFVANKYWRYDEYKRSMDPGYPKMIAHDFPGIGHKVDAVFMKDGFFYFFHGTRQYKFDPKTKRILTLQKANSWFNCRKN
Kind of data set: Inhibition of recombinant human MMP-1 assessed as substrate cleavage after 20 hrs by fluorescence assay. An outline of the steps:
as §1

Data set [8] addresses 72 kDa type IV collagenase (Homo sapiens, UniProt P08253). The experiment in a line: Inhibition of recombinant human MMP-2 assessed as substrate cleavage after 20 hrs by fluorescence assay. An outline of the steps: as §1
For data set [9], the target named is Matrix metalloproteinase-9 (Homo sapiens, UniProt P14780). The experiment in a line: Inhibition of recombinant human MMP-9 assessed as substrate cleavage after 20 hrs by fluorescence assay. In short, it runs like this: as §1
Matrix metalloproteinase-9, sequence (P14780 whole entry): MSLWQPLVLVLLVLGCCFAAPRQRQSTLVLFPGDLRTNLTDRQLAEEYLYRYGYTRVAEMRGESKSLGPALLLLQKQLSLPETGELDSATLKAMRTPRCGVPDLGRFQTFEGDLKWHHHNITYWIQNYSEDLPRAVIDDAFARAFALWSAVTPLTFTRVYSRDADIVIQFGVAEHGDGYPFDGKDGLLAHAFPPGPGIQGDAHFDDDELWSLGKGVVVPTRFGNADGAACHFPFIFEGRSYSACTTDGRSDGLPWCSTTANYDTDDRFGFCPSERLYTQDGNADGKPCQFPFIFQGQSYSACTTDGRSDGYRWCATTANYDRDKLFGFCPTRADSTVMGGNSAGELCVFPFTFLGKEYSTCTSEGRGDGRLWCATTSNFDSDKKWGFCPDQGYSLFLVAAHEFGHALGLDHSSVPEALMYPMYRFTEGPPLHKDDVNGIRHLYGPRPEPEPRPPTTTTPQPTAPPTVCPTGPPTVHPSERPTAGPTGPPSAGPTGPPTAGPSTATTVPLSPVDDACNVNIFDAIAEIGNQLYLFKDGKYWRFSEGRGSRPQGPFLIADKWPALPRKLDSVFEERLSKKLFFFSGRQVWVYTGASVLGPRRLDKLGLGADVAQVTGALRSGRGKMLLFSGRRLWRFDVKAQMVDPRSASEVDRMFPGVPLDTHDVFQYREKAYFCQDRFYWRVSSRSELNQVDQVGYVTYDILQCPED
A short description of data set [10]: Intrinsic clearance in human liver microsomes. The class given is ADME, Microsome. An outline of the steps:
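Human liver microsome metabolism; intrinsic clearance expressed as μL/min/mg, reported as mean of eight separate experiments.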

Data set [11] can be described thus: Clearance in rat at 2 mg/kg, iv. The class given is ADME, organism-based. Also noted: dose 2 mg/kg, route intravenous. The note with it: in vivo. An outline of the steps: (§2)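 Rat iv PK: 2 mg/kg iv, n = 2 animals; clearance, half-life and Vdss determined.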
Data set [12] is described as follows: Volume of distribution at steady state in rat at 2 mg/kg, iv. Format: ADME, organism-based. Also noted: dose 2 mg/kg, route intravenous. The note with it: in vivo, read-out: Vdss. In short, it runs like this: as §2
Data set [13] can be described thus: Half life in rat at 2 mg/kg, iv. The class given is ADME, organism-based. Set-up: dose 2 mg/kg, route intravenous. The following applies: in vivo. In short, it runs like this:
as §2

72 kDa type IV collagenase, sequence (P08253 whole entry): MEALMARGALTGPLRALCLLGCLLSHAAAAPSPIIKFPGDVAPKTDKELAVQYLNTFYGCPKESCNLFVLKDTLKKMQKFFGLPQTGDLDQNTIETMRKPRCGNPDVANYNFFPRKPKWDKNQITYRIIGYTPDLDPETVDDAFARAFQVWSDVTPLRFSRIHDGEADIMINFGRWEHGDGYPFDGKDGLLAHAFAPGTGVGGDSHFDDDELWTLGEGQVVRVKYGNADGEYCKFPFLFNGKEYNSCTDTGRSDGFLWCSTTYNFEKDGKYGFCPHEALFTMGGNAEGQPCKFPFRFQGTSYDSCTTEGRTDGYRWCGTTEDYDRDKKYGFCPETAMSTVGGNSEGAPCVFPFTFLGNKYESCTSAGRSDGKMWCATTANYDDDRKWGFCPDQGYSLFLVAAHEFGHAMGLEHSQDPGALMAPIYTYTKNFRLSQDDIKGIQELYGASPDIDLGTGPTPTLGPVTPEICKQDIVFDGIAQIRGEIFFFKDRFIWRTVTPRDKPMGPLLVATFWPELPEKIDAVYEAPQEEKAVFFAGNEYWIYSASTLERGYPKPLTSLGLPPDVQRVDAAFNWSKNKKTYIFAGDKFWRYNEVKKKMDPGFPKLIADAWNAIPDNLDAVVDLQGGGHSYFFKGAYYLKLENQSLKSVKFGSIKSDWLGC

Usually IC50 stands for the concentration needed to halve the response being measured. In general, inhibition refers to the share of the control response that was lost under treatment. As for `O=CN(O)C1(CS(=O)(=O)N2CCN(c3ccc(F)cc3)CC2)CCC1`, the IC50 in [1] amounted to 0.091 µM; in data set [2] it was 1.9 µM. In [3], the inhibition amounted to 81%.

By microsomal CLint is commonly meant the rate of metabolic loss divided by the concentration. Low values mean greater metabolic stability, high ones faster metabolism. One may read the clearance as the rate of elimination divided by the concentration. As a reminder, the half-life is the time needed for the level to fall by half in the phase considered. Low values mean rapid decline, high ones slow decline. As to `Cc1nsc(C)c1CCC1CCN(S(=O)(=O)CC2(N(O)C=O)CCOCC2)CC1`, the IC50 in data set [1] is 0.013 µM; in data set [4], 0.45 µM; in [5], greater than 10 µM; in [6] it was greater than 10 µM; in data set [7], greater than 10 µM; in [8], greater than 10 µM. For the same compound, the IC50 in [9] is greater than 10 µM. This compound showed a microsomal CLint in data set [10] of 8.5 µL/min/mg. The clearance in [11] came to 18 mL/min/kg. In addition, the Vd in data set [12] worked out at 2 L/kg. Further, the half-life in data set [13] is 6.3 h.

For the compound `O=CN(O)C1(CS(=O)(=O)N2CCN(c3ccc(F)cc3)CC2)CCOCC1`, the IC50 in data set [1] was 0.021 µM; in data set [2] it was greater than 10 µM. In data set [3], the inhibition came to 97%.

Turning to `Cc1noc(C)c1CCC1CCN(S(=O)(=O)CC2(N(O)C=O)CCN(C)CC2)CC1`, the IC50 in [1] was 0.019 µM; in [4] it was 1.2 µM; in data set [5], greater than 10 µM; in data set [6], greater than 10 µM; in [7] it was greater than 10 µM; in [2], greater than 10 µM. The IC50 in [8] and in [9] was greater than 10 µM throughout. In [10], this compound displayed a microsomal CLint of less than 2 µL/min/mg.

Consider `Cc1noc(C)c1CCC1CCN(S(=O)(=O)CC2(N(O)C=O)CCC(F)(F)CC2)CC1`, for which the IC50 was 0.02 µM in data set [1]; 0.41 µM in [4]; greater than 10 µM in data set [5]; greater than 10 µM in data set [6]; greater than 10 µM in data set [7]; greater than 10 µM in data set [2]. For the same compound, the IC50 in [8] and in [9] was greater than 10 µM in each case. Further, the microsomal CLint in [10] is 13 µL/min/mg.

With `Cc1cc(CCC2CCN(S(=O)(=O)CC3(N(O)C=O)CCOCC3)CC2)c(C)cn1`, the IC50 in data set [1] was 0.018 µM; in [4] it was 3.4 µM; in data set [5], 46 µM; in [6], greater than 100 µM; in data set [7] it was greater than 10 µM; in [8] it was 61 µM. Also, the IC50 in [9] is greater than 100 µM. In data set [10], this compound yielded a microsomal CLint of 4.3 µL/min/mg. This compound also came in with a clearance in data set [11] of 20 mL/min/kg. In addition, the Vd in [12] came to 2 L/kg. Further, in data set [13], the half-life is 4 h.

Take `Cc1cc(F)ccc1CCC1CCN(S(=O)(=O)CC2(N(O)C=O)CCOCC2)CC1`: the IC50 was 0.0045 µM in data set [1]; 0.069 µM in data set [4]; 0.94 µM in data set [5]; 3.1 µM in data set [6]; greater than 10 µM in data set [7]; 1.3 µM in data set [8]. In addition, the IC50 in data set [9] worked out at 3.1 µM. This compound also showed a microsomal CLint in data set [10] of less than 2 µL/min/mg. The compound further yielded a clearance in data set [11] of 15 mL/min/kg. Further, the Vd in data set [12] was found to be 2 L/kg.
